# Screening results as filed in PubChem BioAssay.
# KDM4C inh – inhibitors of GASC-1 (KDM4C) histone demethylase, primary screen, biochemical, single concentration HTS; AID 720574, 2013; inhibition, % at 12.5 µM; GST-KDM4C 2-372, H3K9me3 peptide, LANCE TR-FRET; actives 0.15% (n = 96,000); Lysine-specific demethylase 4C (Homo sapiens), Q9H3R0;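 active = mean replicate inhibition above about 25%, with at least 55% of replicates also reaching it, limit read from the data, passing the limit was not always enough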
# Target sequence (Q9H3R0 2-372 limits assumed): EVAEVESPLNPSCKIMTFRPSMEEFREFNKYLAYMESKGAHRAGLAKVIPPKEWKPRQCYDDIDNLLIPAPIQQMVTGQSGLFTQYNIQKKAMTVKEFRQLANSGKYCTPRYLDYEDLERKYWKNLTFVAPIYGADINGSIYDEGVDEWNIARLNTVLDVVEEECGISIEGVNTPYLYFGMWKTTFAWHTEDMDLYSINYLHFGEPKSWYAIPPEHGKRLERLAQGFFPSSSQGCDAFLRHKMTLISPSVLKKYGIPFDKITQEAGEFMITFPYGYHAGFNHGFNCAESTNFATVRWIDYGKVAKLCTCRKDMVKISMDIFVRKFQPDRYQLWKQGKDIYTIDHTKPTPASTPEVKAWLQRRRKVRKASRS
#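 material = GST-tagged GASC-1 (JMJD2C) catalytic fragment, aa 2-372 | amount = enzyme final amount 10 nM | medium = HEPES buffer, pH 7.5, plus ascorbate | also added = H3K9me3 peptide substrate, Fe(II), 2-oxoglutarate | dosing = single dose | times = 30 min demethylation and 1 h detection at room temperature | detection = LANCE TR-FRET | read-out basis = Fall in 671/618 emission ratio as inhibition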
# T cruzi growth – T. cruzi intracellular proliferation inhibitors, primary screen, cell-based, beta-gal Tulahuen parasites, NIH3T3 host, luminescence; actives 5.9% (n = 77,000); inhibition, % at 8.34 µM; T. cruzi beta-gal in NIH3T3, GalScreen luminescence, 90 h;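 active = mean inhibition above about 93%, with at least 55% of replicates each passing it, limit read from the data, passing the limit was not always enough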
# Pf Dd2 growth – P. falciparum Dd2 growth inhibitors, primary screen, SYBR Green fluorescence, single dose replicates | 72 h; stronger effect = lower value | activity change, % at 10 µM | actives 2.3% (n = 94,000) | AID 1159554, 2015; in the data active = activity change below about -80%
# IDH1 mut inh – inhibitors of IDH1 R132H reductase, primary screen, biochemical, plate reader, single point; actives 0.18% (n = 70,000); AID 624101, 2012; inhibition, % at 10 µM; diaphorase/resazurin fluorescence, 60 min; in the data active = inhibition above about 34%;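 note: 0% = DMSO and 100% = no enzyme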
# An asterisk follows results filed as active; · = no result given; ! = not active in a repeat. Shown are actives, neighbours in structure and some others; about 5.8% of the full set was active somewhere.
SMILES,KDM4C inh,T cruzi growth,Pf Dd2 growth,IDH1 mut inh
C[C@H]1CCCCO[C@@H](CN(C)C(=O)C2CCCCC2)[C@@H](C)CN([C@@H](C)CO)C(=O)c2cc(NC(=O)c3ccncc3)ccc2O1,-0.3,18.5,-80.9*,-3.7
C[C@@H]1CCCCO[C@@H](CN(C)CC2CCCCC2)[C@@H](C)CN([C@@H](C)CO)C(=O)c2cc(NC(=O)Nc3cccc4ccccc34)ccc2O1,-3.4,121.3,-82.1*,·
C[C@@H]1CN([C@H](C)CO)C(=O)c2cc(NC(=O)c3ccncc3)ccc2O[C@H]1CN(C)CC1CCCCC1,-1.4,-2.8,-14.0,·
CCCN(C)C[C@H]1OCCCC[C@@H](C)Oc2ccc(NS(=O)(=O)c3ccc(OC)cc3)cc2C(=O)N([C@@H](C)CO)C[C@H]1C,-0.7,36.9,-87.9*,0.8
COc1ccc(NC(=O)Nc2ccc3c(c2)C(=O)N([C@H](C)CO)C[C@@H](C)[C@@H](CN(C)S(=O)(=O)c2ccc(F)cc2)OCCCC[C@@H](C)O3)cc1,-0.5,96.1,-81.2*,-0.1
O=C(c1cccc(F)c1)N1CCCCN2[C@H](CO)[C@H](c3ccc(-c4cccnc4)cc3)[C@H]2C1,1.3,60.3,-6.1,·
C[C@H]1CCCCO[C@@H](CN(C)C(=O)C2CCCCC2)[C@@H](C)CN([C@@H](C)CO)C(=O)c2cc(NC(=O)Nc3ccccc3)ccc2O1,-1.3,65.4,-88.1*,-4.5
CCC(=O)N1CC2(C1)[C@@H](c1ccccc1)[C@@H](CO)N2CC1CCCC1,-2.0,·,-41.0,·
C[C@@H]1CN([C@H](C)CO)C(=O)c2cc(NC(=O)Nc3ccccc3)ccc2O[C@@H]1CN(C)Cc1ccc(C(F)(F)F)cc1,-1.1,29.0,0.2,0.3
COc1cc(CN2C[C@@H]3N[C@H](C2)C3c2ccc(-c3ccncc3)cc2)cc(OC)c1 (stereo partly drawn),0.0,·,-80.9*,·
NC(=O)CSc1ncnc2scc(-c3ccc(Cl)cc3)c12,·,·,·,0.0
C/C=C/c1ccc([C@H]2[C@@H](CO)N(C(=O)CC)[C@@H]2CNCC2CCCCC2)cc1,1.6,·,-85.0*,·
C/C=C/c1ccc([C@H]2[C@@H](CO)N3C(=O)CN(Cc4ccc(F)cc4)C[C@H]23)cc1,-5.7,·,10.7,·
COc1ccc(S(=O)(=O)Nc2cccc3c2O[C@H](CN(C)C(=O)Nc2ccc(C(F)(F)F)cc2)[C@@H](C)CN([C@H](C)CO)C3=O)cc1,0.0,-200.3,2.6,·
O=C(NC1CCCCC1)N[C@H]1C=C[C@@H](CC(=O)N2CCOCC2)O[C@@H]1CO,-3.0,-41.4,15.4,-0.3
COc1ccc(NC(=O)Nc2ccc3c(c2)C(=O)N([C@H](C)CO)C[C@@H](C)[C@H](CN(C)S(=O)(=O)c2ccccc2)OCCCC[C@@H](C)O3)cc1,-1.3,-25.6,-82.5*,0.8
Cc1noc(C)c1NC(=O)N(C)C[C@@H]1Oc2ncc(C#CC(C)C)cc2C(=O)N([C@H](C)CO)C[C@H]1C,1.4,45.3,-10.1,-0.2
Cc1noc(C)c1NC(=O)Nc1ccc2c(c1)C(=O)N([C@H](C)CO)C[C@@H](C)[C@H](CN(C)C(=O)Nc1ccc(C(F)(F)F)cc1)OCCCC[C@H](C)O2,-2.5,40.3,-84.1*,0.9
CO[C@H](CN(C)C(=O)C1CCOCC1)[C@@H](C)CN(C(=O)Nc1ccc(C(F)(F)F)cc1)[C@H](C)CO,·,72.0,-10.8,0.2
C[C@@H](C(=O)N(C)C[C@@H]1OCc2ccccc2-c2c(n(C)c3ccccc23)C(=O)N([C@@H](C)CO)C[C@@H]1C)c1ccccc1,2.5,·,-86.4*,·
O=C(Nc1ccc(F)cc1)N[C@H]1CC[C@@H](CCn2cc(-c3ccc(F)cc3)nn2)O[C@H]1CO,-2.8,14.6,-5.3,-0.4
COc1ccc(S(=O)(=O)Nc2ccc3c(c2)C(=O)N([C@H](C)CO)C[C@@H](C)[C@@H](CN(C)S(=O)(=O)c2ccc(OC)cc2)OCCCC[C@H](C)O3)cc1,0.3,52.1,-61.2,0.8
CN(C)C(=O)c1ccc(-c2ccc3c(c2)[C@@H]2[C@@H](CCN2Cc2ccc4c(c2)OCO4)[C@@H](CO)N3)cc1,-2.6,65.5,-38.4,·
C[C@H]1CN([C@@H](C)CO)C(=O)Cc2cc(NC(=O)Cc3ccccc3)ccc2O[C@@H]1CN(C)Cc1ccc(C(=O)Nc2ccccc2N)cc1,-1.1,·,-88.2*,·
COc1ccc(-c2ccc3c(c2)[C@@H]2[C@@H](CCN2Cc2ccncc2)[C@@H](CO)N3)cc1,1.6,84.5,-78.5,·
SMILES,KDM4C inh,T cruzi growth,Pf Dd2 growth,IDH1 mut inh
CCCN(C)C[C@H]1OCCCC[C@H](C)Oc2ccc(NS(=O)(=O)c3ccc(F)cc3)cc2C(=O)N([C@@H](C)CO)C[C@@H]1C,-0.9,71.8,-85.0*,2.5
C[C@H](CO)N1C[C@H](C)[C@H](CN(C)C(=O)Cc2ccncc2)Oc2cc(C3=CCCC3)ccc2S1(=O)=O,-0.6,79.9,-42.0,·
CC(C)NC(=O)N(C)C[C@H]1Oc2ncc(C#Cc3ccccc3F)cc2C(=O)N([C@H](C)CO)C[C@H]1C,-2.4,72.4,-55.4,-1.8
C[C@H](CO)N1C[C@H](C)[C@H](CN(C)Cc2ccc(Oc3ccccc3)cc2)Oc2ccc(NC(=O)CCCCCC(=O)Nc3ccccc3N)cc2CC1=O,0.0,27.4,-84.3*,·
COc1ccc(S(=O)(=O)Nc2ccc3c(c2)C(=O)N([C@@H](C)CO)C[C@@H](C)[C@H](CN(C)C(=O)NC(C)C)O3)cc1,-0.7,-39.5,18.4,·
C[C@H](CO)N1C[C@H](C)[C@H](CN(C)Cc2ccc(Cl)c(Cl)c2)OCc2ccccc2-c2c(n(C)c3ccccc23)C1=O,-2.1,·,-74.2,·
C[C@H](CO)N1C[C@H](C)[C@@H](CN(C)Cc2ccc(Oc3ccccc3)cc2)Oc2ccc(NC(=O)Nc3ccc(C(F)(F)F)cc3)cc2C1=O,1.0,67.7,-64.9,1.0
C[C@@H]1CCCCO[C@H](CN(C)C(=O)Nc2ccc(C(F)(F)F)cc2)[C@H](C)CN([C@H](C)CO)C(=O)c2cc(NC(=O)Nc3ccc(F)cc3)ccc2O1,0.5,117.2*,-81.1*,0.7
CO[C@@H]1CN(C)C(=O)c2ccc(NC(=O)C3CC3)cc2OC[C@@H](C)N(Cc2ccccc2)C[C@H]1C,0.1,31.3,-80.4*,-0.4
Cc1ccc(-c2ccc([C@@H]3[C@H](CO)N4CCCCN(S(=O)(=O)c5ccccc5C)C[C@@H]34)cc2)cc1,-2.7,-15.3,-81.8*,·
C[C@@H]1CCCCO[C@H](CN(C)C(=O)c2ccccc2)[C@@H](C)CN([C@@H](C)CO)C(=O)c2cc(NC(=O)Cc3ccccc3)ccc2O1,0.1,·,-67.1,-1.3
COc1ccc(S(=O)(=O)N(C)C[C@H]2OCCCC[C@H](C)Oc3ccc(NS(=O)(=O)c4ccc(Cl)cc4)cc3C(=O)N([C@@H](C)CO)C[C@@H]2C)cc1,-0.9,·,-52.3,·
CNC[C@H]1Oc2cc(C#Cc3ccc(F)cc3)ccc2S(=O)(=O)N([C@H](C)CO)C[C@@H]1C,-4.9,·,-64.1,1.4
CCC(=O)N1[C@H](CO)[C@H](c2ccc(C3=CCCCC3)cc2)[C@H]1CNC1CCCC1,-2.7,·,-89.8*,·
